Most compounds without a hit are left out; they make up all but 9.3% or so of the library.
DAT uptake mod – modulates human dopamine transporter uptake under cocaine; 110,000 tested, 1.3% active; LLC-PK1 hDAT cells, [14C]-dopamine uptake with cocaine IC80; actives deviate in either direction; B-score at 10 µM;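 active = Z score or B-score, a plate-position-corrected score, falls beyond the plate's 99.7% confidence bounds, in either direction; inactive = both scores lie inside the 99.7% bounds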
Target sequence (Q01959 whole entry, looked up): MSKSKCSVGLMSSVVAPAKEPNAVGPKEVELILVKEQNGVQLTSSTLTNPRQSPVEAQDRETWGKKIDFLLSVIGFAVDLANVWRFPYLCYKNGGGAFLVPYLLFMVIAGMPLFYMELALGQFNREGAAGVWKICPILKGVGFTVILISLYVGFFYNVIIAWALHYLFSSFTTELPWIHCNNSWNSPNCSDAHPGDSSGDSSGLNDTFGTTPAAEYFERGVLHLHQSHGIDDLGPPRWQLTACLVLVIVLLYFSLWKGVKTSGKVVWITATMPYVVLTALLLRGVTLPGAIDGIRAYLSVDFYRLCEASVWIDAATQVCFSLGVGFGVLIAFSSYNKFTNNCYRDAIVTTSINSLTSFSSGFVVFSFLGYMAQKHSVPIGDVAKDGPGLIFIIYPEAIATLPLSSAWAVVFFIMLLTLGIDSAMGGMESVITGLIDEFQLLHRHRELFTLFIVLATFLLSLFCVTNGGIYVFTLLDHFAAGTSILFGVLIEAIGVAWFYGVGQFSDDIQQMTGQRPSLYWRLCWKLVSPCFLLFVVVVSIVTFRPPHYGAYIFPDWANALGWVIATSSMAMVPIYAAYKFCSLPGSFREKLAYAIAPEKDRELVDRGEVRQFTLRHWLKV
E coli WT exp – blocks growth of wild type E. coli BW25113. 98,000 tested, 0.15% active. growth inhibition, % at 100 µM. OD600 absorbance. AID 710;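 active = growth inhibition above about 50% at one test dose, limit read from the data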;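 note: growth measured after 20 h incubation at 37 °C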
D1 mod – allosteric modulators of human D1 dopamine receptor | AID 641 | HEK293 D1, CRE-luciferase, dopamine EC30 potentiation; actives deviate in either direction | B-score at 10 µM | 58,000 tested, 5.9% active;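 active = luminescence count or its row- and column-corrected plate score outside the 99.7% band of the plate's sample wells, on either side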
Ecoli tolC – blocks growth of E. coli BW25113 tolC mutant; growth inhibition, % at 10 µM (by protocol); 65,000 tested, 2.2% active; OD615;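 active = growth inhibition at or above a cutoff equal to the mean over every tested compound plus 3 SD, cut at about 60% in these data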;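 note: growth measured after 20 h incubation at 37 °C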
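Test system: E. coli BW25113 ΔtolC::kan bacteria; incubation: 37 °C, 20 h exposure; medium: LB broth supplemented with 50 µg/mL kanamycin; read-out basis: percent growth inhibition; signal: A615 absorbance measurement; compound: 10 µM final, single dose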
PostGolgi ctrl – growth of the yeast control strain, post-Golgi counter-screen | efflux-deficient yeast background strain, growth absorbance A615, 16 h | inhibition, % at 10 µM | 98,000 tested, 5% active | AID 738
PostGolgi yeast – growth inhibition of a yeast mutant, post-Golgi transport screen; post-Golgi transport phenotypic cell assay; inhibition, % at 10 µM; 98,000 tested, 0.9% active;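 note: yeast cells grown in 1536-well plates; yeast grown about 18 h at 30C before absorbance read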
D1 mod confirm – confirmation of human D1 dopamine receptor allosteric modulators | shares compounds with D1 mod | HEK293 D1 CRE-luciferase, dopamine EC30 potentiation; hits give high values | luminescence at 10 µM | 2,200 tested, 88% active;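 active = luminescence in either of two replicates above the same-plate mean plus 3 SD of the low-dose dopamine control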
D1 ag no DA – secondary test of D1 modulators: activity without dopamine | shares compounds with D1 mod | HEK293 D1 CRE-luciferase, luminescence, no dopamine; hits give high values | luminescence at 10 µM | 1,900 tested, 0.8% active | AID 646; in the data active = luminescence above about 3900
Isoprot counter – isoproterenol response counter-screen activity for D1 modulators. shares compounds with D1 mod. 2,200 tested, 63% active. calls only at 10 µM. HEK293 D1 CRE-luciferase, isoproterenol EC30 counter-screen;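 active = luminescence in either replicate above plate mean of wells with a partly effective reference agonist dose plus 3 SD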;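 note: isoproterenol raises cAMP through native beta-adrenoceptor Gs so signal bypasses D1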
Hits are given with their value. Cut-off read from the data, not from the text of the source, unless noted: active = inhibition above about 30%; inactive = the rest.

`CCOC(=O)c1ccc(NC(=O)C2CCCO2)cc1` (stereo not drawn) gave DAT uptake mod inactive, E coli WT exp inactive, D1 mod 23, Ecoli tolC inactive, PostGolgi ctrl inactive, PostGolgi yeast inactive, D1 mod confirm inactive, D1 ag no DA inactive and Isoprot counter inactive.
Cc1nn(-c2ccccn2)c(C)c1Oc1ccccc1O was read as DAT uptake mod inactive, E coli WT exp inactive, D1 mod 3.8, Ecoli tolC inactive, PostGolgi ctrl inactive, PostGolgi yeast 34, D1 mod confirm inactive, D1 ag no DA inactive and Isoprot counter inactive.
Screening CCn1c(SCc2cccnc2)nc2c1c(=O)n(C)c(=O)n2C returned DAT uptake mod inactive, E coli WT exp inactive, D1 mod 5, Ecoli tolC inactive, PostGolgi ctrl inactive, PostGolgi yeast inactive, D1 mod confirm 5832, D1 ag no DA inactive and Isoprot counter inactive.
For CCOC(=O)C1=C(c2ccccc2)Nc2c(c(=O)n(C)c(=O)n2C)C1c1ccc(O)c(OC)c1 (stereo not drawn) the results were DAT uptake mod inactive, E coli WT exp inactive, PostGolgi ctrl inactive and PostGolgi yeast inactive.
`CCOc1ccc(OCC)c2sc(C)nc12` gave DAT uptake mod inactive, E coli WT exp inactive, D1 mod 11, Ecoli tolC inactive, PostGolgi ctrl inactive, PostGolgi yeast inactive, D1 mod confirm 20256, D1 ag no DA inactive and Isoprot counter active.
COc1ccc(NC(=O)c2cc3n(n2)C(C(F)(F)F)CC(c2ccc4c(c2)OCO4)N3)cc1OC (stereo not drawn) was read as E coli WT exp inactive, D1 mod inactive, Ecoli tolC inactive, PostGolgi ctrl inactive and PostGolgi yeast inactive.
CCn1cc(/C=N/NS(=O)(=O)c2ccc(OC)cc2)c(C)n1 was read as DAT uptake mod inactive, E coli WT exp inactive, PostGolgi ctrl inactive and PostGolgi yeast inactive.
`CC(=O)Nc1c(C(=O)c2ccccc2)oc2ccccc12` gave DAT uptake mod inactive, E coli WT exp inactive, D1 mod 6, Ecoli tolC inactive, PostGolgi ctrl inactive and PostGolgi yeast inactive.
O=C(O)/C=C/c1cn(-c2ncc(C(F)(F)F)cc2Cl)c2ccccc12 was read as DAT uptake mod inactive, E coli WT exp inactive, PostGolgi ctrl inactive and PostGolgi yeast inactive.
c1ccc2c(c1)oc1c(N3CCOCC3)ncnc12 was read as DAT uptake mod inactive, E coli WT exp inactive, D1 mod inactive, Ecoli tolC inactive, PostGolgi ctrl inactive and PostGolgi yeast inactive.
Cc1ccc(S(=O)(=O)N(CC(O)CN2C(=O)NC(C)(C)C2=O)c2ccccc2)cc1 (stereo not drawn) was read as DAT uptake mod inactive, E coli WT exp inactive, PostGolgi ctrl inactive and PostGolgi yeast inactive.
Screening Cc1cc(NC(=O)c2ccccc2Oc2ccccc2)no1 returned DAT uptake mod inactive, E coli WT exp inactive, D1 mod 6.2, Ecoli tolC inactive, PostGolgi ctrl inactive, PostGolgi yeast inactive, D1 mod confirm 9100, D1 ag no DA inactive and Isoprot counter inactive.
For Fc1ccccc1CSc1nnnn1-c1ccc2c(c1)OCO2 the results were DAT uptake mod inactive, E coli WT exp inactive, D1 mod 5.12, Ecoli tolC inactive, PostGolgi ctrl inactive, PostGolgi yeast inactive, D1 mod confirm 11056, D1 ag no DA inactive and Isoprot counter inactive.
For Cc1noc(C)c1COC(=O)c1ccccc1Oc1ccccc1 the results were DAT uptake mod inactive, E coli WT exp inactive, D1 mod 6.1, Ecoli tolC inactive, PostGolgi ctrl inactive, PostGolgi yeast inactive, D1 mod confirm 8776, D1 ag no DA inactive and Isoprot counter active.
Screening O=C(CC1(O)C(=O)Nc2cc(Cl)cc(Cl)c21)c1ccncc1 (stereo not drawn) returned DAT uptake mod inactive, E coli WT exp inactive, D1 mod 3.5, Ecoli tolC inactive, PostGolgi ctrl inactive, PostGolgi yeast inactive, D1 mod confirm inactive, D1 ag no DA inactive and Isoprot counter inactive.
Screening Cc1ccc(-c2noc(CN3CCOCC3)n2)cc1 returned DAT uptake mod inactive, E coli WT exp inactive, PostGolgi ctrl inactive and PostGolgi yeast inactive.

Screens as filed in PubChem.
